For assay [1], the target named is T1, Segment polarity protein dishevelled homolog DVL-1 (Homo sapiens, UniProt O14640).
T1 sequence (O14640 whole entry): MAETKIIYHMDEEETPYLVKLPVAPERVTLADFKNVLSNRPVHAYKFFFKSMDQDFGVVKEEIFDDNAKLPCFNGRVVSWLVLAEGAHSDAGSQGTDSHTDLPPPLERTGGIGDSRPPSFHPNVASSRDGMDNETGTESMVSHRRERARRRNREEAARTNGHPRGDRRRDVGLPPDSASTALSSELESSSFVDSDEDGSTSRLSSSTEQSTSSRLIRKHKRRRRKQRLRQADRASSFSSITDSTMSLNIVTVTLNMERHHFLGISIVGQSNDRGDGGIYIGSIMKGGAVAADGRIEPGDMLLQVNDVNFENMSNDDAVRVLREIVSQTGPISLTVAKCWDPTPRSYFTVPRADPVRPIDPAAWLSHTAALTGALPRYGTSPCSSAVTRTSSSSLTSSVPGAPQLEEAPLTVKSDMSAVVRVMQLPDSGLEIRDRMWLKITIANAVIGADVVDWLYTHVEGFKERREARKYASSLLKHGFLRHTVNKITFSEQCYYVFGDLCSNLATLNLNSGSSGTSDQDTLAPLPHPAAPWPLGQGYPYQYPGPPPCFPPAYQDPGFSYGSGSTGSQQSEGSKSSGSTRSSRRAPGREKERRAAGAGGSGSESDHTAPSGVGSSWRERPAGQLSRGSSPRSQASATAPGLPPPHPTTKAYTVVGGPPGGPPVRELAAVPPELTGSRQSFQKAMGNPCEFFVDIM
The assay can be described thus: Antagonist activity at human Dvl1 assessed as inhibition of interaction between Dvl1 PDZ domain and […] by alphaScreen assay. Format: functional. (Alpha assays give light when donor and acceptor beads are brought close together.)

Assay [2] deals with T2, Segment polarity protein dishevelled homolog DVL-3 (Homo sapiens, UniProt Q92997).
T2 sequence (Q92997 whole entry): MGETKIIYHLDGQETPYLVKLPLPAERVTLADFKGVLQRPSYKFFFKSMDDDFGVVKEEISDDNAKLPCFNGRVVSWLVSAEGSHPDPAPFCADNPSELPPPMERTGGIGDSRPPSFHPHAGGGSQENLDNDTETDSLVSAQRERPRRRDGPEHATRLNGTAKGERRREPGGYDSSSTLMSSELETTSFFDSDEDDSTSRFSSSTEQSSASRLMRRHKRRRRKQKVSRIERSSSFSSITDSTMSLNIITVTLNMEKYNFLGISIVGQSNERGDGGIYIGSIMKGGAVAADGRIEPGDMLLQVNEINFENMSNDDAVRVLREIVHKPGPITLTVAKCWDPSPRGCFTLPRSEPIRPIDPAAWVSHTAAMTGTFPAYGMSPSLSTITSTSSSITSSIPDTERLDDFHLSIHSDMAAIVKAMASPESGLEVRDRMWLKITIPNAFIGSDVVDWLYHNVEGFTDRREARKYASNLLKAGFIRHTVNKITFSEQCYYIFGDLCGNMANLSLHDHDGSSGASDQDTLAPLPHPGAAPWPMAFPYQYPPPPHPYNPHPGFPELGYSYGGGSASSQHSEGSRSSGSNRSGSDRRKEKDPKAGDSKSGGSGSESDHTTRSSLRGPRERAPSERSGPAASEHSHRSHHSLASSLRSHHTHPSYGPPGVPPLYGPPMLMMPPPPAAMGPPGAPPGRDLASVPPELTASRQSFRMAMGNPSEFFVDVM
The assay can be described thus: Antagonist activity at human Dvl3 assessed as inhibition of interaction between Dvl3 PDZ domain and […] by alphaScreen assay. Format: functional. In short, it runs like this: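 Competitive AlphaScreen energy-transfer assay for binding of the Dvl PDZ domain to the Fz7 PDZ-binding region. IC50 fitted from binding curves, each the mean of three independent experiments.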

The test system of assay [3] is BJ. The assay can be described thus: Induction of apoptosis in human BJ cells assessed as caspase 7 activation at 100 uM after 2 days. The format is functional, cell-based. In outline:
(§1)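 HepG2 hepatocellular carcinoma, Rh30 rhabdomyosarcoma and hTERT-immortalized BJ foreskin fibroblast cells were exposed to compound at 100 μM for 2 days. Caspase-3/7 activity was then read with Caspase3/7-Glo reagent and expressed as a proportion of the DMSO control (set to 1), as the mean of three independent experiments.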

Assay [4] concerns HepG2. The assay can be described thus: Induction of apoptosis in human HepG2 cells assessed as caspase 7 activation at 100 uM after 2 days. Format: functional, cell-based. In outline: as §1
Assay [5] deals with SJRH30. The assay can be described thus: Induction of apoptosis in human Rh30 cells assessed as caspase 7 activation at 100 uM after 2 days. The format is functional, cell-based. In outline:
as §1

For assay [6], the system named is HepG2. In words: Induction of apoptosis in human HepG2 cells assessed as caspase 3 activation at 100 uM after 2 days. Format: functional, cell-based. In short, it runs like this:
as §1

In assay [7] the test system is BJ. The assay can be described thus: Induction of apoptosis in human BJ cells assessed as caspase 3 activation at 100 uM after 2 days. Format: functional, cell-based. In short, it runs like this:
as §1

In assay [8] the test system is SJRH30. The assay can be described thus: Induction of apoptosis in human Rh30 cells assessed as caspase 3 activation at 100 uM after 2 days. The format is functional, cell-based. In outline: as §1

The source made the active and inactive calls. The calls are words filed in the database; no cut-off is given here.

Ten compounds from ChEMBL document CHEMBL1143159, “Indole-2-amide based biochemical antagonist of Dishevelled PDZ domain interaction down-regulates Dishevelled-driven Tcf transcriptional activity” (Bioorg Med Chem Lett, 2008) can be followed below.

Turning to `CCCNC(=O)c1[nH]c2cc(C)c(C(=O)O)cc2c1CCc1ccccc1`, the IC50 in assay [1] and in assay [2] was greater than 500 µM in each case.

Regarding `Cc1cc2c(cc1C(=O)O)c(CCc1ccccc1)c(C(=O)NC1CCCCC1)n2C`, the outcome in the assay with BJ [3] and with BJ [7] was inactive. Moreover, the outcome in the assay with HepG2 [4], in the assay with SJRH30 [5], in the assay with HepG2 [6] and in the assay with SJRH30 [8] was Active. Further, the IC50 in assay [2] came out at 92 µM.

For the compound `Cc1cc2[nH]c(C(=O)NC(C)(C)C)c(CCc3ccccc3)c2cc1C(=O)O`, the IC50 in assay [1] and in assay [2] was greater than 500 µM in each case.

For the compound `Cc1cc2[nH]c(C(=O)NCCC(=O)O)c(CCc3ccccc3)c2cc1C(=O)O`, the IC50 in assay [1] and in assay [2] was greater than 500 µM in each case.

Take `Cc1cc2[nH]c(C(=O)NCC3CC3)c(CCc3ccccc3)c2cc1C(=O)O`: the IC50 in assay [1] and in assay [2] was greater than 500 µM throughout.

Take `COC(=O)c1cc2c(CCc3ccccc3)c(C(=O)NC3CCCCC3)[nH]c2cc1C`: the IC50 in assay [2] was determined as 57 µM.

For the compound `CCC(C)CNC(=O)c1[nH]c2cc(C)c(C(=O)O)cc2c1CCc1ccccc1` (stereo not drawn), the outcome in the assay on BJ [3] and in the assay on BJ [7] was inactive. Further, the outcome in the assay with HepG2 [4], with SJRH30 [5], with HepG2 [6] and in the assay on SJRH30 [8] was Active. Further, the IC50 in assay [2] was determined as 160 µM.

Regarding `Cc1cc2[nH]c(C(=O)NCC3CCCCC3)c(CCc3ccccc3)c2cc1C(=O)O`, the IC50 in assay [2] came out at 309 µM.

Take `Cc1cc2[nH]c(C(=O)NCc3ccccc3)c(CCc3ccccc3)c2cc1C(=O)O`: the outcome with BJ [3] and with BJ [7] was inactive. The outcome in the assay with HepG2 [4], in the assay with SJRH30 [5], in the assay with HepG2 [6] and in the assay on SJRH30 [8] was Active. Moreover, the IC50 in assay [2] came out at 291 µM.

In the case of `Cc1cc2[nH]c(C(=O)NC3CCCCC3)c(CCc3ccccc3)c2cc1C(=O)O`, the outcome in the assay with BJ [3] and with BJ [7] was inactive. Moreover, the result in the assay with HepG2 [4], with SJRH30 [5], in the assay on HepG2 [6] and with SJRH30 [8] was Active. The IC50 in assay [2] came out at 23 µM.

By IC50 is commonly meant the point on the concentration scale where inhibition reaches its midpoint.
